This passage reports IC50 results from ChEMBL document CHEMBL1146121 (J Med Chem, 2006).

For orientation: pIC50 means the negative decadic logarithm of the IC50, by convention in mol/L.

In test [1] the test system is Plasmodium falciparum. The test can be described thus: Inhibition of Plasmodium falciparum 3D7. The test is classed as functional, organism-based. The method, boiled down: (§1)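 Intraerythrocytic parasites cultured with the test agent in a semiautomated microdilution format. Growth was followed by incorporation of tritium-labelled hypoxanthine.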
The test system of test [2] is Plasmodium falciparum. Briefly: Inhibition of Plasmodium falciparum Dd2. The test is classed as functional, organism-based. In a few lines:
as §1

Test [3] concerns the target T1, 1-deoxy-D-xylulose 5-phosphate reductoisomerase (Escherichia coli K-12, UniProt P45568).
T1 sequence (P45568 whole entry): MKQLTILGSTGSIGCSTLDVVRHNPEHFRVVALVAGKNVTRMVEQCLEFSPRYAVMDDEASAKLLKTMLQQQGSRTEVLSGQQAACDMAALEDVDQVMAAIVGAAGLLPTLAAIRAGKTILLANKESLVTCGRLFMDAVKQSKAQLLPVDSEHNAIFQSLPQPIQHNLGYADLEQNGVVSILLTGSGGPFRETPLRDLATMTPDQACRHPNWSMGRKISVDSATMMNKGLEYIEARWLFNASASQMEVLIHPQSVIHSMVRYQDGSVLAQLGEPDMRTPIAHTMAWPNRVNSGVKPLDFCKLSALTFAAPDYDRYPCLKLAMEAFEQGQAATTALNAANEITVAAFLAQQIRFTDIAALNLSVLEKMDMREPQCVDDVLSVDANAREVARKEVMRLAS
The test can be described thus: Inhibition of recombinant Escherichia coli DXR. The method, boiled down: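 Enzyme activity measured as conversion of DOXP to MEP, read out via the NADPH dependence of the reductoisomerase reaction.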

pIC50: −log10 of the molar value.

`CC(=O)N(O)C[C@@H]1C[C@H]1P(=O)(O)O`: the pIC50 was 6.49 in the test on Plasmodium falciparum [1], 6.32 with Plasmodium falciparum [2] and 7.30 in test [3].

As to `O=CN(O)C[C@@H]1C[C@H]1P(=O)(O)O`, the results for the negative-log IC50 (pIC50) (in the test on Plasmodium falciparum [1]; with Plasmodium falciparum [2]; in test [3]) were 5.68, 5.70 and 6.50, respectively.

Take `CC(=O)N(O)CC1CC1P(=O)(O)O` (centres undefined): in test [3], the pIC50 was 6.80.

With `CCC(=O)N(O)C[C@@H]1C[C@H]1P(=O)(O)O`, the pIC50 in test [3] was < 5.52.

Turning to `CC(=O)N(O)CC1CC1(c1ccccc1)P(=O)(O)O` (centres undefined), the pIC50 in test [3] was < 4.52.

Consider `O=CN(O)CCCP(=O)(O)O` [FOSMIDOMYCIN], for which the negative-log IC50 (pIC50) in the test on Plasmodium falciparum [1] is 6.40; with Plasmodium falciparum [2] it was 6.32.

Take `CC(=O)N(O)CCCP(=O)(O)O` [FR-900098]: the negative logarithm of the IC50 (pIC50) is 6.62 with Plasmodium falciparum [1], 6.55 in the test with Plasmodium falciparum [2] and 7.24 in test [3].
